Results reported in PubChem BioAssay AID624204 (Sanford-Burnham Center for Chemical Genomics, 2012).
The campaign covered roughly 360,000 compounds. About 770 (0.21%) were called active.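 Rule for the calls: active = inhibition at least 30% at 10 µM, raw YFP signal under a set limit, fluorescence ratio 0.5 to 1.5; inactive = the rest.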 Only a selection was taken, and actives are over-represented in it overall.

Each compound was assayed against Sentrin-specific protease 1 (Homo sapiens) (UniProt Q9P0U3) (assay: blockers of SENP1 SUMO protease activity – biochemical, FRET, uHTS, primary screen (AID 624204;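 note: 0% = enzyme with DMSO and 100% = no enzyme wells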)). Conditions: recombinant SENP1 catalytic domain, CyPet-SUMO1-YPet FRET cleavage; at 10 µM; active compounds read high.
Sequence of Sentrin-specific protease 1 (Homo sapiens) (Q9P0U3 419-644 limits assumed): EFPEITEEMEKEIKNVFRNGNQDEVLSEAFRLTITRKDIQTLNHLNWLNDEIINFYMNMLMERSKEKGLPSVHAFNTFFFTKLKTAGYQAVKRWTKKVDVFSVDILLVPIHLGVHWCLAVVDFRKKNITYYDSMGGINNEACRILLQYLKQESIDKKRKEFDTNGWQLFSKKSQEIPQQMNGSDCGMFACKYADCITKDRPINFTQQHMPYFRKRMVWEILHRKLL
Method in brief: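 Test system: recombinant human SENP1 catalytic domain, His6-tagged / Medium: pH 8 Tris buffer with EDTA, NaCl, BME, BSA, NP40, catalase / Also added: SUMO1 FRET substrate flanked by Cypet and Ypet, 25 nM / Times: 50 min reaction at room temperature / Signal: FRET, CFP and YFP emission / Control set: no-enzyme low control and enzyme-plus-DMSO high control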

inhibition, inactive:
COc1ccc(-c2c(C#N)cnc(C)c2C)c(O)c1OC 0.472%, CCc1ccc(OC(C)C(=O)Nc2ccc(S(=O)(=O)Nc3cc(C)on3)cc2)cc1 (configuration not stated) 2.02%, O=C(COC(=O)Cn1cnc2ccccc2c1=O)NCC12CC3CC(CC(C3)C1)C2 -2.59%, Cc1cccc(Nc2nnc(SCC(=O)c3c(N)n(C4CC4)c(=O)[nH]c3=O)s2)c1C 1.61%, Fc1ccc(CNCc2ccc(Br)cc2)cc1 0.319%, CCOc1ccc(NS(=O)(=O)c2ccc(C(=O)NCC(c3ccccc3OC)N3CCCC3)cc2)cc1 (configuration not stated) -1.55%, CC(CC(=O)C1C(C)C=CCC1(C)C)NNC(N)=O (configuration not stated) 1.56%, O=C(COc1ccc(/C=N/NS(=O)(=O)c2ccccc2)cc1)NCCc1ccccc1 3.48%, Cc1ccc(NC(=O)COC(=O)CCc2nc3ccccc3n2-c2ccccc2)c(C)c1 0.304%, COc1ccc(C=C2CCC3C(CCCC34OCCO4)C2=O)cc1 (configuration not stated) 0.924%, CCn1nc(C(=O)NNC(=O)C2CSC3(C)CCC(=O)N23)c2ccccc2c1=O (configuration not stated) 1.35%, O=[N+]([O-])/C(N=Nc1ccccc1)=N\Nc1ccccc1 0.203%, Cc1cccc(NC(=O)N(Cc2cc3cc(C)cc(C)c3[nH]c2=O)CC2COCCO2)c1 (configuration not stated) 1.21%, CC(=O)N(CC(O)CO)c1c(I)c(C(=O)NCC(O)CO)c(I)c(C(=O)NCC(O)CO)c1I (configuration not stated) -0.483%, CCOC(=O)CCC(=O)OCC(=O)NC(C)C1CC2CCC1C2 (configuration not stated) 2.09%, CN(C)C(=O)c1cccc(-c2cnc3c(NC=O)cc(-c4ccc(C(=O)N5CCOCC5)cc4)cn23)c1 -29.9%, CCOC(=O)C1CCN(Cc2ccc(-c3ccccc3)cc2)CC1 -0.00995%, Cn1c(N)cc(=O)n(C)c1=S -0.927%, Cn1cc(/C=C/C(=O)N2CCCC(C(=O)c3ccc(C(F)(F)F)cc3)C2)cn1 (configuration not stated) 0.414%, CC(=O)Nc1ccc(Sc2ccccc2C(=O)N2CCCC2)cn1 0.55%, Cc1cc(=O)cc(C)n1-c1ccc(Cl)c(Cl)c1 2.24%, CC1(C)CN(c2ccc(-c3ccnc4ncnn34)cc2)C1=O -1.93%, C=CC[C@@H](Cc1ccc(F)cc1)C(=O)OC[C@H]1CCCN1C(=O)[C@H](CC=C)CC(=O)N(CCO)Cc1ccccc1 0.419%, CC(C)Oc1ccc(C(CC(=O)N2CCOCC2)C(C)C)cc1 (configuration not stated) 1.52%, O=C(N/N=C/c1ccc(Br)o1)c1cncc(Br)c1 0.704%, COc1ccc2c(c1)c(=O)c(C(=O)c1ccc(Cl)cc1)cn2CC(=O)Nc1ccc(F)cc1 -1.49%, CC(=O)NC1(c2cccc(F)c2)CCN(CC(=O)NC(C)C)CC1 -0.563%, O=C(Cn1cnc2ccccc21)Nc1ccccc1-c1ccccc1 2.05%, CC(C)c1cc(C(=O)N/N=C/c2ccoc2)c(O)c(C(C)C)c1 1.94%, CCN(CC)c1ccc(S(=O)(=O)N2CCOCC2)cc1NC(=O)CSc1cccc[n+]1[O-] 3.85%, Cc1ccc(Nc2nc(Cl)c(C=O)s2)cc1 -32.5%, COc1ccccc1-c1noc(CSc2nc(C)cc(=O)[nH]2)n1 0.334%, CC(C)Cn1cnc2c1c(=O)n(CC(O)c1ccccc1)c(=O)n2CC(C)C (configuration not stated) 1.26%, CN(C)CCN(Cc1ccccc1)S(=O)(=O)c1csc(C(N)=O)c1 3.33%, Cc1nn(-c2ccccc2)c(CC(C)(C)C(=O)O)c1C(=O)O 1.05%, O=C(O)c1cc(S(=O)(=O)N2CCCCCC2)c(Cl)cc1Cl -0.414%, O=C(CCn1nnc2ccccc2c1=O)N[C@@H](Cc1c[nH]c2ccccc12)C(=O)O 0.24%, O=C(Nc1cccc(OCC(=O)N2CCOCC2)c1)C1CCCCC1 -0.72%, COC(=O)C(C)N=Cc1ccccc1 (configuration not stated) 3.52%, CCOC(=O)/C(=N\Nc1cc(Cl)ccc1Cl)N1CCN(C)CC1 0.895%, CCOC(=O)N1CCC(O)(c2cc(C)c(C)cc2C)CC1 0.28%, O=C(NCCC1CCCCN1S(=O)(=O)c1cccs1)C(=O)Nc1ccc(F)cc1F (configuration not stated) 0.809%, COc1ccccc1-c1nnc(NC(=O)c2cccc(N3C(=O)CCC3=O)c2)o1 1.37%, O=C(O)c1cc2ccccc2c(=O)s1 2.49%, CCCCCn1nnnc1C1c2ccccc2C(=O)N1Cc1ccco1 (configuration not stated) 2.03%, CCC1([N+](=O)[O-])COC(c2ccc(C(C)C)cc2)OC1 (configuration not stated) 2.7%, O=C(NC(=S)Nc1cccc2c(O)cccc12)c1cccc(Br)c1 -10.5%, CCOC(=O)c1cc2c(=O)n3ccccc3nc2n(CC(C)C)c1=NC(=O)c1c(-c2c(F)cccc2Cl)noc1C -28.9%, CC(/C=C/C1(O)C(C)CC(=O)CC1(C)C)OC1OC(CO)C(O)C(O)C1O (configuration not stated) -6.63%

inhibition, active:
O=C(CCN1C(=O)/C(=C/c2cccs2)SC1=S)NNC(=O)c1cccc(O)c1 72.7%, COc1ccc(OC)c(C2C3=C(N=c4s/c(=C\c5cccc(O)c5)c(=O)n42)c2ccccc2CC3)c1 (configuration not stated) 45.9%, Cc1cccc(C)c1Nc1c(-c2ccccc2O)nc2ncccn12 32.1%, O=C1/C(=C/c2coc3ccc(O)cc3c2=O)SC(=S)N1c1ccccc1 46.8%, N/C(=N\OC(=O)N1c2ccccc2Sc2ccccc21)c1ccc(Br)cc1 45.8%, CCCCCn1nnnc1-c1nc2cc3ccccc3cc2[nH]c1=O 70.6%, CN1CCN(/N=C/c2ccc(-c3ccc([N+](=O)[O-])cc3)o2)CC1 58.4%, COc1ccc(N2C(=O)C3C(C2=O)C(C(=O)c2ccccc2)N2CCCC32)cc1 (configuration not stated) 40%
